Experimental data: publication PMC8742637 (Clinical and Translational Science, 2021)
Where two headings read alike, the source gives them in different places.

Legend:
[1] = type: in vivo; conditions: human, plasma, po, 10 mg
Method in brief: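 Single-center, randomized, open-label, three-period, six-sequence crossover in healthy volunteers. Each drug was given alone and with the other as a single oral dose after a 10-h fast. Blood was sampled to 72 h, and washout was at least 21 days. Plasma was analysed by LC-MS with stable isotope-labeled internal standards. Noncompartmental parameters: AUC0-T by linear trapezoidal rule, AUC∞ = AUC0-T + Clast/λz.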

[2] = Study 3: safety, treatment-emergent adverse events; type: in vivo, human; conditions: BISO 10 mg, RAMI 10 mg alone or together, % of subjects in the Safety population in each treatment group
[3] = Bioequivalence studies 1 and 2: PK summary across both treatments and studies; type: in vivo, human
Method in brief: (§1)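 Single-center, randomized, open-label, laboratory-blinded, two-period, two-sequence crossover in healthy volunteers. Each subject got one oral dose of the fixed-dose combination or the co-administered reference tablets with ~240 ml water after a 10-h fast. Washout was at least 21 days. Parent drugs were measured in plasma by LC-MS after protein precipitation. Noncompartmental analysis used actual times, with t½ = ln(2)/λz.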

[4] = type: in vivo; conditions: human, plasma, oral, 5 mg
Method in brief: as §1

[5] = type: in vivo, human
Method in brief: as §1

AUC(0-inf) [1] [ng·h/mL]	AUC(0-t) [1] [ng·h/mL]	Cmax [1] [ng/mL]	Tmax [1] [h]	half-life [1] [h]	time after dosing at which BISO peak concentrations were achieved ([3]; across both treatments, studies 1 and 2, BISO 10 mg single oral dose, fasting) [h]	half-life ([3]; human, plasma, oral) [h]	half-life [4] [h]	observed ISCV (intrasubject coefficient of variation) for Cmax ([5]; Study 1, expected 32%) [%]	half-life ([5]; human, plasma, oral, 10 mg) [h]	median time to ramipril peak concentration ([3]; across both treatments and studies 1 and 2) [h]	SMILES	Subjects with at least one drug‐related TEAE [2]
777	732	42.6	2.33	11.2	2.33	10.7 to 10.9					CC(C)NCC(O)COc1ccc(COCCOC(C)C)cc1 (stereo not drawn) [BISO, bisoprolol]	4 (13.8) n (%)
18.1	17.1	24.1	0.5	2.03			1.39 to 1.68	36	2.17 to 2.32	0.50	CCOC(=O)[C@H](CCc1ccccc1)N[C@@H](C)C(=O)N1[C@H](C(=O)O)C[C@@H]2CCC[C@@H]21 [RAMI, ramipril]	3 (10.7) n (%)
